As usually defined, the IC50 is the concentration that gives 50% inhibition. A higher IC50 goes with weaker potency.

These results are taken from article PMC2529378 (Evidence-based Complementary and Alternative Medicine : eCAM, 2007).

In one data set the target is human ERβ (Homo sapiens, UniProt Q92731). The data set is described as follows: Ligand binding assay for ERβ.
Another data set concerns the target T1, human ERα (Homo sapiens, UniProt P03372).
T1 sequence (P03372 1-595): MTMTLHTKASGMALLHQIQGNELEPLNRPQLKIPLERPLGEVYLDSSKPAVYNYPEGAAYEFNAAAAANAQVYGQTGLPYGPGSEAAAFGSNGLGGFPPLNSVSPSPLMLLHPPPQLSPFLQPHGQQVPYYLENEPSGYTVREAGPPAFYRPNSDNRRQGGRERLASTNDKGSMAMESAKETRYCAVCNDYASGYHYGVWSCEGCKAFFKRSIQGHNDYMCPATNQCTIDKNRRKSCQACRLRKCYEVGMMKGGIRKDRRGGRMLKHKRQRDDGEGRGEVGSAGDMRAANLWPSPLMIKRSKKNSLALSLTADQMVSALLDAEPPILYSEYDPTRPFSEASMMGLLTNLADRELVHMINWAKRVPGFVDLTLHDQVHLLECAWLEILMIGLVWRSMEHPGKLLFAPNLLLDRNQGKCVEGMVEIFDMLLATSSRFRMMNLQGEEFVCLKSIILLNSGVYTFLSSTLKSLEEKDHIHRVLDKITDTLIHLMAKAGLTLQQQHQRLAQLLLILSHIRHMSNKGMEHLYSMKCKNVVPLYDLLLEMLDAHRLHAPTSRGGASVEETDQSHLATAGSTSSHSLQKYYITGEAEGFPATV
The data set is described as follows: Ligand binding assay for ERα.

For data set [1], the system named is luminal epithelium of the uterus. The data set is described as follows: Histology of uterine luminal epithelial cell height in immature rats. The following applies: 3 days. The class given is in vivo, Sprague Dawley rats. The procedure, abridged:
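Rats got daily s.c. doses for 3 days from postnatal day 20 and were killed 27 h after the last dose. Uteri were fixed in Bouin's solution for 24 h, paraffin-embedded, cut as 8 µm serial cross sections and H&E-stained. Luminal epithelial cell height was measured by light microscopy in the mid-region of each horn, in five areas from five sections ~160 µm apart. Mean and SD were reported; Dunnett's test compared groups with sesame-oil controls.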

In another data set the test system is uterus of immature rats. The data set is described as follows: Uterotrophic assay in immature female rats. Type of data set: in vivo, Sprague Dawley rats. The following applies: 3 days; for Body weight, mean / Uterus wet weight, mean / Uterus/body weight: immature female rats; for Change in wet uterine weight: immature rats. Summed up: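 Female Sprague Dawley rats were housed at 23±1°C on a standard diet. From postnatal day 20 they were injected s.c. once daily for 3 days at 10 ml/kg in sesame oil. Doses were test compound at 1 g/kg/day or 17α-ethynylestradiol at 0.1 or 3 µg/kg/day; controls got sesame oil. Vaginal opening and clinical signs were monitored. On day 23, 27 h after the last dose, uteri were excised with ovaries attached and weighed. Dunnett's test was used versus controls.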

A further data set deals with MCF-7 cells. The data set is described as follows: MCF-7 cell proliferation assay. The class given is cell-based, human. As to conditions: 1 μM. The procedure, abridged: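 MCF-7 cells were kept in RPMI-1640 with 10% heat-inactivated FBS at 37°C and 5% CO2. Cells were seeded at 10 000 cells/well in phenol red-free RPMI-1640 with 10% charcoal dextran-treated FBS. After 1 day the medium was changed and cells received test compound (0.001–0.1 mM) or 0.5 nM E2, with or without 1 µM tamoxifen. After three days, proliferation was read by colorimetric MTT assay. Mean and SD of six experiments.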

[2] abbreviates: 1 g kg^−1 day^−1 s.c., vs vehicle-treated controls.

Marks after values point to notes of the source that are not given here.

human ERβ, sequence (Q92731 whole entry): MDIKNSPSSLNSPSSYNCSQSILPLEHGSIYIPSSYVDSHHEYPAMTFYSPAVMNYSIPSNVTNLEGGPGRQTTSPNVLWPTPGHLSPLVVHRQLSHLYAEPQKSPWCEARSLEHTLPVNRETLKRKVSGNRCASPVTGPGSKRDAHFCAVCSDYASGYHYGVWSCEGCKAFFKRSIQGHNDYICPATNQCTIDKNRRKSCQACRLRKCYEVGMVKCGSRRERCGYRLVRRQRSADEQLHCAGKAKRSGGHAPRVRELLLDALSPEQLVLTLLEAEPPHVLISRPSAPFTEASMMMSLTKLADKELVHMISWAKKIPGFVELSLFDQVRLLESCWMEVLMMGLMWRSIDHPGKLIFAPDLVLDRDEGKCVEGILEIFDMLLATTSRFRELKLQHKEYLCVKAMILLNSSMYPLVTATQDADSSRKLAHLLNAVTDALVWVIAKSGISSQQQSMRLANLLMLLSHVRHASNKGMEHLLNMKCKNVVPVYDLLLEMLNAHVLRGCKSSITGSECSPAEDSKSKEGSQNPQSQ

Turning to `CCCCCCC/C=C/C(=O)O` [2DEA, trans-2-decenoic acid], the concentration for half-maximal inhibition (IC50) at human ERβ was 17 µM. Moreover, the “Effect upon the ability of E2 to bind to ERα” value (from here on “Effect upon the ability of E2”) at human ERα is reported as “little or no effect”. Moreover, the “Hypertrophy of the uterine luminal epithelium” value in data set [1] (setting [2]) is reported as “mild hypertrophy”. For the same compound, in the data set with uterus of immature rats (1 g kg^−1 day^−1 s.c.), the “Body weight, mean” value was 45.9 g; the “Uterus wet weight, mean” value came out at 22.9 mg; the Uterus/body weight stood at 0.51; the “Change in wet uterine weight” value is “did not detect an increase”.

Take `O=C(O)/C=C/CCCCCCCO` [10H2DA, 10-hydroxy-trans-2-decenoic acid]: the half-inhibitory concentration (IC50) at human ERβ turned out to be 90 µM. Moreover, the “Effect upon the ability of E2” value on human ERα is listed as “little or no effect”. The “Hypertrophy of the uterine luminal epithelium” value in data set [1] (setting [2]) was “mild hypertrophy”. In the data set on uterus of immature rats (1 g kg^−1 day^−1 s.c.), the “Body weight, mean” value was 42.9 ^* g; the “Uterus wet weight, mean” value is 25.9 mg; the Uterus/body weight turned out to be 0.59; the “Change in wet uterine weight” value is reported as “did not detect an increase”.

Compound `O=C(O)CCCCCCCCCO` [10HDA, 10-hydroxydecanoic acid] displayed an IC50 on human ERβ of 140 µM. Moreover, the “Effect upon the ability of E2” value on human ERα was “little or no effect”. Moreover, the “Hypertrophy of the uterine luminal epithelium” value in data set [1] (setting [2]) is “mild hypertrophy”. Also, in the data set on uterus of immature rats (1 g kg^−1 day^−1 s.c.), the “Body weight, mean” value was found to be 45.8 g; the “Uterus wet weight, mean” value was 25.2 mg; the Uterus/body weight was determined as 0.55; the “Change in wet uterine weight” value is reported as “did not detect an increase”.

For the compound `C#C[C@]1(O)CC[C@H]2[C@@H]3CCc4cc(O)ccc4[C@H]3CC[C@@]21C` [17αEE2, 17α-ethynylestradiol, reference compound], in data set [1] (0.1 μg kg^−1 day^−1 s.c.), the “Hypertrophy of the uterine luminal epithelium (luminal height)” value is “only a mild increase in luminal height”. Besides, in data set [1] (3 μg kg^−1 day^−1 s.c.), the “Hypertrophy of the uterine luminal epithelium” value was “marked hypertrophy”. In the data set on uterus of immature rats (0.1 μg kg^−1 day^−1 s.c.), the “Body weight, mean” value is 47.9 g; the “Uterus wet weight, mean” value is given as 41.0 ^** mg; the Uterus/body weight is recorded as 0.87. Moreover, in the data set on uterus of immature rats (3 μg kg^−1 day^−1 s.c.), the “Body weight, mean” value is 47.1 g; the “Uterus wet weight, mean” value was 115 ^** mg; the Uterus/body weight is 2.5. Besides, the “Increase in wet uterine weight compared with vehicle-treated controls” value with uterus of immature rats (doses of 0.1 and 3 μg kg^−1 day^−1 s.c.) is reported as “over 1.5 fold”.

On to `C=C(CC[C@@H](C)[C@H]1CC[C@H]2[C@@H]3CC=C4C[C@@H](O)CC[C@]4(C)[C@H]3CC[C@]12C)C(C)C` [24MET, 24-methylenecholesterol], for which the IC50 on human ERβ worked out at 6 µM. Also, the “Effect upon the ability of E2” value at human ERα is given as “little or no effect”. In addition, the “Hypertrophy of the uterine luminal epithelium” value in data set [1] (setting [2]) was “mild hypertrophy”. Besides, in the data set with uterus of immature rats (1 g kg^−1 day^−1 s.c.), the “Body weight, mean” value is 47.5 g; the “Uterus wet weight, mean” value came to 25.9 mg; the Uterus/body weight was 0.55; the “Change in wet uterine weight” value was “did not detect an increase”.

As to `CC/C(=C(\c1ccccc1)c1ccc(OCCN(C)C)cc1)c1ccccc1` [tamoxifen], the “Effect on MCF-7 proliferation when administered alone” value with MCF-7 cells is recorded as “no effect on proliferation”.
